Published values from different studies.
Each line is one published result; the experiments were not run side by side.
Medium: plasma

CCc1cc(C(=O)NC)c2nccc(N3CCc4c(cc(Cn5ccnc5)cc4-c4cn(C)nc4C(F)(F)F)C3=O)c2c1
Cmax (male Sprague-Dawley rat; oral, 50 mg/kg): 18400 ng/mL

CCOC(=O)[C@@]12C[C@@H]1[C@@H](n1ccc3c(NC)nc(C#Cc4ccc(Cl)s4)nc31)[C@H](O)[C@@H]2O
Cmax (male Sprague-Dawley rat; oral, 1 mg/kg): 9.97 ng/mL

COc1cc2c3c(n(CCCN4CCOCC4)c(=O)c2cc1OC)-c1cc2c(cc1C3=O)OCO2
Cmax (male Fischer 344 rat; intravenous, 12 mg/m², single dose): 406 ng/mL

CN(C(=O)n1cnc(-c2ccc[n+]([O-])c2)c1)C1CCCCC1
half-life (male cynomolgus monkey; oral, 0.3 mg/kg): 2.2 h

C=CC(=O)N1CC2CC(n3nc(-c4ccc(C(=O)Nc5ccccn5)cc4)c4c(N)ncnc43)CC2C1 (centres unmarked)
Cmax (male Wistar rat; oral, 30 mg/kg): 1260 ng/mL

CCN(CC)C(=O)[C@@]1(c2ccccc2)C[C@H]1CN
half-life (male cynomolgus monkey; oral, 30 mg/kg): 6.3 h

CC(C)(O)c1cn(-c2ccc(-c3cc(F)c(CO)c(S(C)(=O)=O)c3)cc2F)c(C(C)(C)c2c(Cl)cccc2Cl)n1
half-life (male cynomolgus monkey; intravenous, 1 mg/kg, single dose): 10 to 12 h

CCCC[C@@H]1NC(=O)[C@H](Cc2ccc(O)cc2)NC(=O)[C@@H]2CCCN2C(=O)[C@H](CC(=O)O)NC(=O)[C@H](C)NC(=O)[C@H](Cc2ccccc2)NC(=O)[C@@H]2CSCCC(=O)N3CN(CN(C3)C(=O)CCSC[C@@H](C(=O)N[C@@H](C)C(N)=O)NC1=O)C(=O)CCSC[C@H](NC(C)=O)C(=O)N[C@@H](CC(C)(C)C)C(=O)N1CCC[C@H]1C(=O)N[C@@H](CCC(=O)O)C(=O)N[C@H](CCCCNC(=O)CCc1cn(CCOCCOCCOCCOCCOCCC(=O)N[C@H]3CSCCC(=O)N4CN5CN(C4)C(=O)CCSC[C@H](NC(=O)[C@@H](CC(=O)O)NC(=O)[C@H](Cc4cccc6ccccc46)NC(=O)[C@@H]4CCCN4C3=O)C(=O)N[C@@H](CCSC)C(=O)N[C@@H](CCCCNC(=N)N)C(=O)N[C@@H](CC(=O)O)C(=O)N[C@@H](Cc3c[nH]c4ccccc34)C(=O)N[C@@H](CO)C(=O)N[C@@H]([C@@H](C)O)C(=O)N3CCC[C@H]3C(=O)N3C[C@H](O)C[C@H]3C(=O)N[C@@H](Cc3c[nH]c4ccccc34)C(=O)N[C@H](C(N)=O)CSCCC5=O)nn1)C(=O)N1CCC[C@H]1C(=O)N[C@@H](Cc1ccc(O)cc1)C(=O)N2
half-life (cynomolgus monkey; intravenous, 1 mg/kg, infusion): 0.5 h
